Data taken from ChEMBL document CHEMBL1212700, “Small-molecule aggregates inhibit amyloid polymerization” (Nat Chem Biol, 2008).
pIC50: −log10 of the molar value. The source made the active and inactive calls. The rule behind the calls is not given here.

Key:
[1] = target: T1, Eukaryotic peptide chain release factor GTP-binding subunit (Saccharomyces cerevisiae) (UniProt P05453); details: at 50 µM
T1 sequence (whole entry): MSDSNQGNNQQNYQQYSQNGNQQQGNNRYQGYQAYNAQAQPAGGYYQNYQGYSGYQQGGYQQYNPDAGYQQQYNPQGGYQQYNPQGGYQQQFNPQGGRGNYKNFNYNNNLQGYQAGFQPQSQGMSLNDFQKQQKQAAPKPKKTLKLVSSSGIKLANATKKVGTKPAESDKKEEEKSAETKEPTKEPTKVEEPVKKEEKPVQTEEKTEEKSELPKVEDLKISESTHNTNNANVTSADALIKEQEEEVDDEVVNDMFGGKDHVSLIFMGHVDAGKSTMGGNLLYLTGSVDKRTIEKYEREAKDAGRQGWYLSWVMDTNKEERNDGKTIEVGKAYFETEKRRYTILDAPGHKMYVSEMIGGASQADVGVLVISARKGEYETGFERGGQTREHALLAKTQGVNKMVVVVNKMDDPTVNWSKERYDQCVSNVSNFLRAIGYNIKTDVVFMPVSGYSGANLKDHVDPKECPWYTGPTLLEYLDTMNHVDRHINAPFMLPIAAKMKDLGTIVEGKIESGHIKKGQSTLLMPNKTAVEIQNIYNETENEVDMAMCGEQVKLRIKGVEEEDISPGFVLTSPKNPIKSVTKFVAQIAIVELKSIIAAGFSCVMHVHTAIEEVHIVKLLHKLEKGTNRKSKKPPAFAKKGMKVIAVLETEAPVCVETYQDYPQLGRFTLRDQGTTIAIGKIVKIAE

[2] = Inhibition of Beta-lactamase at 25 uM by nitrocefin hydrolysis assay
[3] = target: T1, Eukaryotic peptide chain release factor GTP-binding subunit (Saccharomyces cerevisiae); details: at 50 µM; remark: listed apart in the source
Mus musculus [4] = species on record: Mus musculus; details: at 50 µM
[5] = Inhibition of Beta-lactamase at 25 uM in presence of 0.01% Triton X-100 by nitrocefin hydrolysis assay
[6] = Inhibition of Beta-lactamase at 35 uM by nitrocefin hydrolysis assay
[7] = Inhibition of Beta-lactamase at 35 uM in presence of 0.01% Triton X-100 by nitrocefin hydrolysis assay
[8] = Inhibition of Beta-lactamase at 4 uM by nitrocefin hydrolysis assay
[9] = target: T1, Eukaryotic peptide chain release factor GTP-binding subunit (Saccharomyces cerevisiae); assay: Inhibition of polyhistidine tagged yeast prion protein Sup35 expressed in Escherichia coli BL21 (DE3) assessed as inhibition of amyloid polymerization at 5 uM in presence of 5 mg/ml BSA by thioflavin T fluorescence assay relative to untreated control
How it was run: (§1)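 Sup35 fibrillization followed by thioflavin T fluorescence in seeded and unseeded polymerization reactions. For BSA lines, BSA added from a 20 mg ml−1 solution to a final 5 mg ml−1. Inhibition is relative to untreated reactions.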

[10] = target: T1, Eukaryotic peptide chain release factor GTP-binding subunit (Saccharomyces cerevisiae); assay: Inhibition of polyhistidine tagged yeast prion protein Sup35 expressed in Escherichia coli BL21 (DE3) assessed as inhibition of amyloid polymerization at 5 uM by thioflavin T fluorescence assay relative to untreated control
How it was run: as §1

[11] = Inhibition of Beta-lactamase at 4 uM in presence of 0.01% Triton X-100 by nitrocefin hydrolysis assay
[12] = target: T1, Eukaryotic peptide chain release factor GTP-binding subunit (Saccharomyces cerevisiae); assay: Inhibition of yeast prion protein Sup35 infection of PSI yeast spheroplast cells at 200 uM
How it was run: (§2)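 Yeast made infection-competent by enzymatic digestion of the cell wall, then exposed to Sup35 prion with compound; infectivity scored. EC50 derived from a 40–200 μM concentration series.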

[13] = Inhibition of dynamic light scattering at 20 uM by thioflavin T fluorescence assay relative to untreated control; format: physicochemical
How it was run: (§3)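 Sup35 polymerization followed by dynamic light scattering rather than ThT fluorescence, as a control for spectroscopic interference; percent inhibition of the DLS signal.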

[14] = target: T1, Eukaryotic peptide chain release factor GTP-binding subunit (Saccharomyces cerevisiae); assay: Inhibition of polyhistidine tagged yeast prion protein Sup35 expressed in Escherichia coli BL21 (DE3) assessed as inhibition of amyloid polymerization at 30 uM by thioflavin T fluorescence assay relative to untreated control
How it was run: as §1

[15] = target: T2, Eukaryotic peptide chain release factor GTP-binding subunit (Saccharomyces cerevisiae, UniProt P05453); assay: Inhibition of polyhistidine tagged yeast prion protein Sup35 expressed in Escherichia coli BL21 (DE3) assessed as inhibition of amyloid polymerization by thioflavin T fluorescence assay relative to untreated control
T2 sequence (P05453 whole entry): T1 sequence (whole entry)
How it was run: as §1

[16] = target: T1, Eukaryotic peptide chain release factor GTP-binding subunit (Saccharomyces cerevisiae); assay: Inhibition of polyhistidine tagged yeast prion protein Sup35 expressed in Escherichia coli BL21 (DE3) assessed as inhibition of amyloid polymerization at 30 uM in presence of 5 mg/ml BSA by thioflavin T fluorescence assay relative to untreated control
How it was run: as §1

[17] = target: T1, Eukaryotic peptide chain release factor GTP-binding subunit (Saccharomyces cerevisiae); assay: Inhibition of polyhistidine tagged yeast prion protein Sup35 expressed in Escherichia coli BL21 (DE3) assessed as coating of prion protein with […] particles at 100 uM by transmission electron microscopy
How it was run: (§4)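 Preformed fibres (recMoPrP at 50 μM compound, Sup35 at 100 μM compound) were mixed with compound, then examined by transmission electron microscopy for colloidal particles coating the fibres.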

[18] = Inhibition of dynamic light scattering at 2 uM by thioflavin T fluorescence assay relative to untreated control; format: physicochemical
How it was run: as §3

[19] = target: T1, Eukaryotic peptide chain release factor GTP-binding subunit (Saccharomyces cerevisiae); assay: Inhibition of polyhistidine tagged yeast prion protein Sup35 expressed in Escherichia coli BL21 (DE3) assessed as inhibition of fiber formation at 100 uM by transmission electron microscopy
How it was run: (§5)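 Transmission electron microscopy of recMoPrP (50 μM compound) or Sup35 (100 μM compound) polymerized in the presence of compound, scored for fibre formation.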

[20] = Inhibition of Beta-lactamase at 30 uM by nitrocefin hydrolysis assay
[21] = Inhibition of Beta-lactamase at 30 uM in presence of 0.01% Triton X-100 by nitrocefin hydrolysis assay
[22] = target: T1, Eukaryotic peptide chain release factor GTP-binding subunit (Saccharomyces cerevisiae); assay: Inhibition of polyhistidine tagged yeast prion protein Sup35 expressed in Escherichia coli BL21 (DE3) assessed as inhibition of amyloid polymerization at 50 uM in presence of 5% seed fibres by thioflavin T fluorescence assay relative to untreated control
How it was run: (§6)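 Seeded Sup35 polymerization read by thioflavin T fluorescence, with seed at 0.5%, 1% or 5% and compound at fixed 50 μM. Preincubation line: 5-min preincubation before polymerization.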

[23] = target: T1, Eukaryotic peptide chain release factor GTP-binding subunit (Saccharomyces cerevisiae); assay: Inhibition of polyhistidine tagged yeast prion protein Sup35 expressed in Escherichia coli BL21 (DE3) assessed as inhibition of amyloid polymerization at 50 uM in presence of 0.5% seed fibres by thioflavin T fluorescence assay relative to untreated control
How it was run: as §6

[24] = Inhibition of dynamic light scattering at 25 uM by thioflavin T fluorescence assay relative to untreated control; format: physicochemical
How it was run: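 Sup35 fibrillization was tracked by dynamic light scattering, which served as a check against spectroscopic interference in the thioflavin T fluorescence read-out. Inhibition was scored against the reaction without compound.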

Mus musculus [25] = species on record: Mus musculus; assay: Inhibition of mouse prion protein (89-230) assessed as inhibition of amyloid polymerization at 25 uM by thioflavin T fluorescence assay relative to untreated control
How it was run: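 Mouse prion protein (recMoPrP) fibrillization monitored by thioflavin T fluorescence; reactions contained 3 M urea.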

Saccharomyces cerevisiae = assay: Toxicity in PSI yeast spheroplast cells infected with yeast prion protein Sup35; format: organism-based
[26] = target: T1, Eukaryotic peptide chain release factor GTP-binding subunit (Saccharomyces cerevisiae); assay: Inhibition of polyhistidine tagged yeast prion protein Sup35 expressed in Escherichia coli BL21 (DE3) assessed as inhibition of amyloid polymerization preincubation of seed fibers and compound for 5 mins at 100 uM by thioflavin T fluorescence assay relative to untreated control
[27] = target: T1, Eukaryotic peptide chain release factor GTP-binding subunit (Saccharomyces cerevisiae); assay: Inhibition of polyhistidine tagged yeast prion protein Sup35 expressed in Escherichia coli BL21 (DE3) assessed as inhibition of amyloid polymerization at 50 uM in presence of 1% seed fibres by thioflavin T fluorescence assay relative to untreated control
How it was run: as §6

[28] = target: T1, Eukaryotic peptide chain release factor GTP-binding subunit (Saccharomyces cerevisiae); assay: Inhibition of polyhistidine tagged yeast prion protein Sup35 expressed in Escherichia coli BL21 (DE3) assessed as inhibition of amyloid polymerization at 100 uM by thioflavin T fluorescence assay relative to untreated control
How it was run: as §1

[29] = target: T1, Eukaryotic peptide chain release factor GTP-binding subunit (Saccharomyces cerevisiae); assay: Inhibition of polyhistidine tagged yeast prion protein Sup35 expressed in Escherichia coli BL21 (DE3) assessed as inhibition of amyloid polymerization at 10 uM in presence of 5 mg/ml BSA by thioflavin T fluorescence assay relative to untreated control
How it was run: as §1

[30] = target: T1, Eukaryotic peptide chain release factor GTP-binding subunit (Saccharomyces cerevisiae); assay: Inhibition of polyhistidine tagged yeast prion protein Sup35 expressed in Escherichia coli BL21 (DE3) assessed as inhibition of amyloid polymerization at 10 uM by thioflavin T fluorescence assay relative to untreated control
How it was run: as §1

Mus musculus [31] = species on record: Mus musculus; assay: Inhibition of mouse prion protein (89-230) assessed as assessed as inhibition of fiber formation at 50 uM by transmission electron microscopy
How it was run: as §5

Mus musculus [32] = species on record: Mus musculus; assay: Inhibition of mouse prion protein (89-230) assessed as assessed as coating of prion protein with […] particles at 50 uM by transmission electron microscopy
How it was run: as §4

[33] = Inhibition of Beta-lactamase at 50 uM in presence of 0.01% Triton X-100 by nitrocefin hydrolysis assay
[34] = Inhibition of Beta-lactamase at 50 uM by nitrocefin hydrolysis assay
[35] = target: T1, Eukaryotic peptide chain release factor GTP-binding subunit (Saccharomyces cerevisiae); assay: Inhibition of yeast prion protein Sup35 infection of PSI yeast spheroplast cells at 100 uM
How it was run: as §2

SMILES: Oc1c(I)cc(Cl)c2cccnc12
- inhibition [1]: 0%
- inhibition [2]: 51.6%
- inhibition [3]: 54.7%
- inhibition (Mus musculus [4]): 0%
- inhibition [5]: 6.4%

SMILES: Cc1cc(/N=N/c2ccc(-c3ccc(/N=N/c4cc(C)c(O)c(C(=O)O)c4)cc3)cc2)c(C(=O)O)cc1O
- inhibition [6]: 50%
- inhibition [7]: 0%

SMILES: Clc1ccc(CSC(Cn2ccnc2)c2ccc(Cl)cc2Cl)cc1 (stereo not given)
- inhibition [1]: 10.1%
- inhibition [3]: 75.5%
- inhibition (Mus musculus [4]): 100%

SMILES: Nc1c(/N=N/c2ccc(-c3ccc(/N=N/c4cc(S(=O)(=O)O)c5ccccc5c4N)cc3)cc2)cc(S(=O)(=O)O)c2ccccc12
- inhibition [8]: 92%
- inhibition [9]: 100%
- inhibition [10]: 100%
- inhibition (Mus musculus [4]): 100%
- inhibition [11]: 20%

SMILES: O=C1C(I)=CC(=C(c2ccccc2C(=O)O)C2C=C(I)C(=O)C(I)=C2)C=C1I [TERAIODOPHENOLPHATHALIN]
- inhibition [12]: Active
- inhibition (INH) [13]: 99%
- inhibition [14]: 99.3%
- pIC50 [15]: 5.60
- inhibition [16]: 6.8%
- inhibition [17]: Active
- inhibition (INH) [18]: 30%
- inhibition (Mus musculus [4]): 0%
- inhibition [19]: Active

SMILES: O=c1cc(-c2ccccc2)oc2cc(O)c(O)c(O)c12
- inhibition [1]: 17.6%
- inhibition [12]: Active
- inhibition [20]: 51.8%
- inhibition [3]: 95.4%
- inhibition (Mus musculus [4]): 34.3%
- inhibition [21]: 0%

SMILES: Clc1ccccc1C(c1ccccc1)(c1ccccc1)n1ccnc1 [CLOTRIMAZOLE]
- inhibition [22]: 30%
- inhibition [1]: 5.6%
- inhibition [23]: 99%
- inhibition (INH) [24]: 98%
- inhibition [3]: 62.7%
- inhibition (Mus musculus [25]): 21.5%
- Activity (Saccharomyces cerevisiae): Toxic
- inhibition [26]: 94%
- inhibition [27]: 95%
- inhibition [28]: 79%

SMILES: OC(Cn1cncn1)(Cn1cncn1)c1ccc(F)cc1F
- inhibition [1]: 9%
- inhibition [3]: 0%
- inhibition (Mus musculus [4]): 5.9%

SMILES: Oc1ccc(/N=N/c2ccc(Br)cc2)cc1
- inhibition [29]: 2.1%
- inhibition [30]: 36.4%
- inhibition (Mus musculus [25]): 100%
- Activity (Saccharomyces cerevisiae): Toxic

SMILES: CC(=O)c1c(O)c(C)c(O)c(Cc2c(O)c3c(c(C(=O)/C=C/c4ccccc4)c2O)OC(C)(C)C=C3)c1O
- inhibition [12]: Active
- inhibition (Mus musculus [31]): Active
- inhibition [14]: 99.4%
- inhibition [16]: 40.5%
- inhibition (Mus musculus [25]): 71.1%
- inhibition (Mus musculus [32]): Active

SMILES: CCN(CC)CC(=O)Nc1c(C)cccc1C
- inhibition [1]: 0%
- inhibition [12]: Active
- inhibition [3]: 1.1%
- inhibition (Mus musculus [25]): 0%

SMILES: O=C1NC(=O)c2cc(Nc3ccccc3)c(Nc3ccccc3)cc21
- inhibition [1]: 44.7%
- inhibition [12]: Active
- inhibition [33]: 0.7%
- inhibition [34]: 97%
- inhibition [3]: 87.1%
- inhibition (Mus musculus [25]): 73.6%

SMILES: COC(=O)C1=C(C)NC(C)=C(C(=O)OCCN(C)Cc2ccccc2)C1c1cccc([N+](=O)[O-])c1 (stereo not given)
- inhibition [1]: 0%
- inhibition [12]: Active
- inhibition [35]: 50%
- inhibition [3]: 61.5%
- inhibition (Mus musculus [4]): 22.7%
- inhibition [26]: 88%
- inhibition [28]: 55%
